In PubChem BioAssay AID624299 (Broad Institute, 2012) one finds activity change, negative = inhibition and AC50 data, which are given here for 87 compounds.

Several values for one entry are separate records, joined by “and”; a condition that tells them apart may be missing. Equal entries are not always repeated. Activity calls are given as the source filed them.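 Rule for the calls: active = compounds lowering the cell viability light signal with a fitted AC50 at most twice the top dose tested; inconclusive = flat fit with 30 to 70% inhibition, or poor fit; inactive = the rest.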 Bounds are passed on as bounds.

Test system in the first assay: not listed separately
In words: cytotoxicity in MALME3 melanoma cells – cell-based, CellTiter-Glo luminescence, dry powder samples, set 2, orthogonal assay for MITF inhibitor project, dose response (AID 624299). As to conditions: MALME3 melanoma viability, CellTiter-Glo ATP luminescence, 24 h; at 35 µM (top of the series). The method in brief:
(§1)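 Material: MALME3 melanoma cells; Buffer or medium: IMDM lacking phenol red, supplemented with 10% FBS; Dosing: multi-dose pinned compounds; Schedule: 37 °C compound incubation, 5 min RT before reading; Detection: CellTiter-Glo ATP luminescence.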
With `O=C(NC1=C(c2ccc(Oc3ccccc3)cc2)C(=O)c2ccccc2C1=O)c1ccccc1`, the activity change, negative = inhibition was -15.3% (inactive).

On to `C=CCNC1=C(NCC=C)C(=O)c2ccccc2C1=O`, for which the activity change, negative = inhibition is 2.12% (inactive).

As for `O=C(NC1=C(N2CCN(c3ccccc3)CC2)C(=O)c2ccccc2C1=O)c1ccccc1`, the activity change, negative = inhibition is -8.35% (inactive).

For the compound `O=C1C(NS(=O)(=O)c2ccc(Br)cc2)=C(N2CCN(c3ccccc3)CC2)C(=O)c2ccccc21`, the activity change, negative = inhibition was -51.2% (inactive).

In the case of `O=C(NC1=C(c2ccc(OC(F)(F)F)cc2)C(=O)c2ccccc2C1=O)c1ccc(Br)cc1`, the activity change, negative = inhibition is 2.43% (inactive).

With `COc1ccc(C2=C(NC(=O)c3ccc(OC)cc3-c3cccc(OC)c3)C(=O)c3ccccc3C2=O)cc1`, the activity change, negative = inhibition is -8.34% (inactive).

For the compound `COc1ccc(C2=C(NC(=O)c3ccc4ccccc4c3)C(=O)c3ccccc3C2=O)cc1`, the activity change, negative = inhibition was -7.26% (inactive).

The next assay deals with MALME3 melanoma viability, CellTiter-Glo ATP luminescence, 24 h. The description is as above.
Conditions: not given
An outline of the steps: as §1
On to `CC(=O)NC1=C(c2ccc(Cl)cc2)C(=O)c2ccccc2C1=O`, for which the AC50 was 13.9 µM.

For the compound `CN1CCN(C2=C(NS(=O)(=O)c3cccs3)C(=O)c3ccccc3C2=O)CC1`, the AC50 is 11.7 µM.

As to `C=CCNC1=C(Cl)C(=O)c2ccccc2C1=O`, the AC50 was 9.65 µM and 12.4 µM.

Consider `COc1ccc(C(=O)NC2=C(c3ccc(OC)cc3)C(=O)c3ccccc3C2=O)cc1`, for which the AC50 is 23.1 µM.

With `NC1=CC(=O)c2ccccc2C1=O`, the AC50 is 7.89 µM.

For the compound `O=C1C(Nc2ccccc2)=C(N2CCCCC2)C(=O)c2ccccc21`, the AC50 was 5.84 µM.

On to `COc1ccc(C2=C(NC(=O)c3cccc(OC)c3)C(=O)c3ccccc3C2=O)cc1`, for which the AC50 is 26.8 µM.

As to `CC(=O)N(C)C1=C(N2CCOCC2)C(=O)c2ccccc2C1=O`, the AC50 was 7.36 µM.

Take `O=C1C(NS(=O)(=O)c2ccc(Br)cc2)=C(N2CCCCC2)C(=O)c2ccccc21`: the AC50 was 31.5 µM.

In the case of `O=C(NC1=C(c2ccc(OC(F)(F)F)cc2)C(=O)c2ccccc2C1=O)c1ccccc1F`, the AC50 was > 70 µM (inactive).

As for `Cc1nc2ccccc2n1/N=C/c1ccc([N+](=O)[O-])s1`, the AC50 was 11.3 µM.

As to `CN1CCN(C2=C(NS(=O)(=O)c3ccc(Br)s3)C(=O)c3ccccc3C2=O)CC1`, the AC50 is 12.5 µM.

Turning to `Cc1ccc(C(=O)NC2=C(c3ccccc3)C(=O)c3ccccc3C2=O)o1`, the AC50 was 23.7 µM.

In the case of `C=CCNC1=C(N2CCOCC2)C(=O)c2ccccc2C1=O`, the AC50 is 5.76 µM.

In the case of `CCN1CCN(C2=C(NS(=O)(=O)c3ccc(Br)s3)C(=O)c3ccccc3C2=O)CC1`, the AC50 was 17.2 µM.

As to `CC(=O)N(C)C1=C(N2CCN(C)CC2)C(=O)c2ccccc2C1=O`, the half-maximal activity concentration (AC50) was 1.96 µM.

Regarding `COc1ccc(C2=C(NC(=O)c3ccccc3OC)C(=O)c3ccccc3C2=O)cc1`, the AC50 is > 70 µM (inactive).

In the case of `C=CCNC1=C(N2CCN(CC)CC2)C(=O)c2ccccc2C1=O`, the AC50 was 17.9 µM.

Take `O=C1C(NS(=O)(=O)c2ccc(Br)s2)=C(N2CCSCC2)C(=O)c2ccccc21`: the AC50 is 30.2 µM.

Take `O=C(NC1=C(c2ccccc2)C(=O)c2ccccc2C1=O)c1ccc(Br)cc1`: the AC50 was > 70 µM (inactive).

For `C=CCNC1=C(NCCN(CC)CC)C(=O)c2ccccc2C1=O`, the half-maximal activity concentration (AC50) is 8.96 µM.

For the compound `O=C(CNc1cccc2ccccc12)N/N=C/c1ccc([N+](=O)[O-])o1`, the AC50 is 22.8 µM.

For `CCN1CCN(C2=C(NS(=O)(=O)c3ccc(Br)cc3)C(=O)c3ccccc3C2=O)CC1`, the concentration at half-maximal activity (AC50) was 20 µM.

With `O=C(NC1=C(N2CCOCC2)C(=O)c2ccccc2C1=O)c1ccccc1`, the AC50 was 24.4 µM.

On to `CCN(CC)CCCNC1=C(Nc2ccccc2)C(=O)c2ccccc2C1=O`, for which the AC50 is 25.5 µM.

`C=C1C(=O)OC2C1CC/C(C)=C\CCC1(C)OC21` (configuration not stated): the AC50 is 22.9 µM.

Regarding `CCN1CCN(C2=C(NC(=O)c3ccc(Br)cc3)C(=O)c3ccccc3C2=O)CC1`, the AC50 is 1.79 µM.

As to `O=C(NC1=C(N2CCSCC2)C(=O)c2ccccc2C1=O)c1ccc(Br)cc1`, the concentration at half-maximal activity (AC50) is 20.8 µM.

As to `CN1CCN(C2=C(NS(=O)(=O)c3ccc(Br)cc3)C(=O)c3ccccc3C2=O)CC1`, the AC50 was > 70 µM (inactive).

For `COc1ccc(S(=O)(=O)N(C(C)=O)c2ccc(OC(C)=O)c3ccccc23)cc1[N+](=O)[O-]`, the AC50 was 19.6 µM.

For `CC(=O)NC1=C(c2cccc(Cl)c2)C(=O)c2ccccc2C1=O`, the AC50 is 13.1 µM.

On to `COc1ccc(C2=C(N)C(=O)c3ccccc3C2=O)cc1`, for which the AC50 is > 70 µM (inactive).

For the compound `CN1CCN(C2=C(Nc3ccccc3)C(=O)c3ccccc3C2=O)CC1`, the AC50 is 16.4 µM.

With `CCN(CC)CCCNC1=C(N(C)C(C)=O)C(=O)c2ccccc2C1=O`, the concentration at half-maximal activity (AC50) is 3.12 µM.

In the case of `C=CCNC1=C(N2CCSCC2)C(=O)c2ccccc2C1=O`, the AC50 is 5.96 µM.

Regarding `C=CCNC1=C(NC(=O)c2ccccc2)C(=O)c2ccccc2C1=O`, the AC50 is > 70 µM (inactive).

Consider `O=C(NC1=C(Cl)C(=O)c2ccccc2C1=O)c1ccccc1`, for which the AC50 was 5.7 µM.

As to `CCN1CCN(C2=C(N(C)C(C)=O)C(=O)c3ccccc3C2=O)CC1`, the AC50 is 2.5 µM.

Take `O=C(NC1=C(N2CCOCC2)C(=O)c2ccccc2C1=O)c1ccc(Br)cc1`: the half-maximal activity concentration (AC50) is 16.1 µM.

Turning to `O=C1C=C(Nc2ccccc2)C(=O)c2ccccc21`, the AC50 is 2.18 µM.

For `C=CCNC1=C(Nc2ccccc2)C(=O)c2ccccc2C1=O`, the AC50 was > 70 µM (inactive).

On to `COc1ccc(C(=O)NC2=C(c3ccccc3)C(=O)c3ccccc3C2=O)cc1`, for which the AC50 was 28.3 µM.

Consider `C=CCNC1=C(N2CCN(C)CC2)C(=O)c2ccccc2C1=O`, for which the AC50 is 19.1 µM.

`CCN1CCN(C2=C(NC(=O)c3ccccc3)C(=O)c3ccccc3C2=O)CC1`: the AC50 is 3.93 µM.

Consider `CN1CCN(C2=C(NC(=O)c3ccccc3)C(=O)c3ccccc3C2=O)CC1`, for which the AC50 is 5.16 µM.

Regarding `CN1CCN(C2=C(NS(=O)(=O)c3ccccc3)C(=O)c3ccccc3C2=O)CC1`, the AC50 is 7.3 µM.

Regarding `O=C1C(NCCCN2CCOCC2)=C(Nc2ccccc2)C(=O)c2ccccc21`, the AC50 is > 70 µM (inactive).

On to `CCN1CCN(C2=C(Nc3ccccc3)C(=O)c3ccccc3C2=O)CC1`, for which the AC50 was 12.4 µM.

On to `O=C1C(Nc2ccccc2)=C(N2CCSCC2)C(=O)c2ccccc21`, for which the AC50 is > 70 µM (inactive).

For `COc1ccc(C2=C(NC(=O)c3ccc(Cl)cc3)C(=O)c3ccccc3C2=O)cc1`, the AC50 was 32 µM.

Regarding `C=CCNC1=C(NCCCN(CC)CC)C(=O)c2ccccc2C1=O`, the AC50 was 16.2 µM.

Regarding `CC1CCN(CC(CS(=O)(=O)c2ccc([N+](=O)[O-])cc2)N2CCC(C)CC2)CC1` (configuration not stated), the AC50 is 23 µM.

Take `CCN1c2ccccc2NC2N=C(OC)C(c3ccccc3)C21` (configuration not stated): the AC50 was 6.63 µM.

With `CC(=O)NC1=C(c2ccc3c(c2)oc2ccccc23)C(=O)c2ccccc2C1=O`, the concentration at half-maximal activity (AC50) was 22 µM.

Take `C[C@@H](NC1=C(Nc2ccccc2)C(=O)c2ccccc2C1=O)c1ccccc1`: the AC50 was > 70 µM (inactive).

As to `C=CCNC1=C(N(C)C(C)=O)C(=O)c2ccccc2C1=O`, the AC50 was 0.7 µM.

For `O=C(NC1=C(c2ccccc2)C(=O)c2ccccc2C1=O)c1ccco1`, the half-maximal activity concentration (AC50) is 23.5 µM.

Take `COc1cccc(-c2cc(C(=O)NC3=C(Cl)C(=O)c4ccccc4C3=O)ccc2OC)c1`: the AC50 is 16.3 µM.

For `O=C1C(NS(=O)(=O)c2ccccc2)=C(N2CCOCC2)C(=O)c2ccccc21`, the AC50 is 26.9 µM.

As to `O=C1C(NS(=O)(=O)c2ccc(Br)cc2)=C(c2ccc(OC(F)(F)F)cc2)C(=O)c2ccccc21`, the AC50 was > 70 µM (inactive).

On to `O=C1C(NS(=O)(=O)c2cccs2)=C(N2CCOCC2)C(=O)c2ccccc21`, for which the concentration at half-maximal activity (AC50) is 21.7 µM.

In the case of `COC1=C(NS(=O)(=O)c2ccccc2)C(=O)c2ccccc2C1=O`, the AC50 is 13.4 µM.

`COc1ccc(C2=C(NC(=O)c3ccccc3Cl)C(=O)c3ccccc3C2=O)cc1`: the AC50 was 21.3 µM.

As for `O=C1C(NS(=O)(=O)c2ccc(Br)cc2)=C(N2CCOCC2)C(=O)c2ccccc21`, the AC50 was 23.4 µM.

For `O=C(NC1=C(c2ccccc2)C(=O)c2ccccc2C1=O)c1ccccc1`, the AC50 was 32.2 µM.

With `CN1CCN(C2=C(NC(=O)c3ccc(Br)cc3)C(=O)c3ccccc3C2=O)CC1`, the AC50 was 1.93 µM.

For the compound `C=CCNC1=C(N2CCCCC2)C(=O)c2ccccc2C1=O`, the AC50 is 1.61 µM.

On to `NC1=C(NC(=O)c2ccccc2)C(=O)c2ccccc2C1=O`, for which the AC50 is 16.1 µM.

With `CCN1CCN(C2=C(NS(=O)(=O)c3cccs3)C(=O)c3ccccc3C2=O)CC1`, the AC50 is 14.9 µM.

For the compound `O=C(NC1=C(N2CCSCC2)C(=O)c2ccccc2C1=O)c1ccccc1`, the AC50 is 18.8 µM.

`COc1ccc(C2=C(NC(C)=O)C(=O)c3ccccc3C2=O)cc1`: the AC50 is 12 µM.

For `O=C(NC1=C(N2CCCCC2)C(=O)c2ccccc2C1=O)c1ccccc1`, the AC50 is > 70 µM (inactive).

Turning to `O=C1C(Nc2ccccc2)=C(N2CCOCC2)C(=O)c2ccccc21`, the AC50 is 15.6 µM and 24.9 µM.

For the compound `O=C1C(Nc2ccccc2)=C(N2CCN(c3ccccc3)CC2)C(=O)c2ccccc21`, the AC50 was > 70 µM (inactive).

As to `COc1cccc(C2=C(NC(=O)c3ccccc3)C(=O)c3ccccc3C2=O)c1`, the AC50 was 20.4 µM.

For `CC(=O)N(C)C1=C(N2CCCCC2)C(=O)c2ccccc2C1=O`, the AC50 was 4.94 µM.

Regarding `NC1=C(c2ccc(OC(F)(F)F)cc2)C(=O)c2ccccc2C1=O`, the AC50 was > 70 µM (inactive).

On to `CC(=O)NC1=C(c2ccccc2)C(=O)c2ccccc2C1=O`, for which the AC50 is 18.6 µM.

On to `O=C1C(NS(=O)(=O)c2ccc(Br)s2)=C(N2CCOCC2)C(=O)c2ccccc21`, for which the AC50 was 25.7 µM.

As to `COc1ccc(C(=O)NC2=C(c3ccc(OC(F)(F)F)cc3)C(=O)c3ccccc3C2=O)cc1`, the AC50 was > 70 µM (inactive).

As a reminder, the AC50 is the midpoint of the concentration-response curve, whichever way the signal moves.
